# Measured values as given in ChEMBL document CHEMBL4007470, “Discovery of a 2'-fluoro-2'-C-methyl C-nucleotide HCV polymerase inhibitor and a phosphoramidate prodrug with favorable properties” (Bioorg Med Chem Lett, 2017).
# Tests used:
# [1] = Activity at human mitochondrial RNA polymerase assessed as incorporation rate relative to ATP; type: ADME
# [2] = Inhibition of human DNA polymerase-gamma
# [3] = Inhibition of human DNA polymerase-alpha
# [4] = Inhibition of HCV genotype 1b wild-type NS5B RNA dependent RNA polymerase; set-up: species or system Hepatitis C virus subtype 1b
# [5] = test system: RNA-directed RNA polymerase (Hepacivirus hominis), O39930 [UNDEFINED MUTATION]; experiment: Inhibition of HCV genotype 1b wild-type NS5B RNA dependent RNA polymerase S282T mutant relative to control; details: Hepatitis C virus subtype 1b
# DNA polymerase beta = DNA polymerase beta (Homo sapiens, UniProt P06746); experiment: Inhibition of human DNA polymerase-beta
# Hepatitis C virus [6] = experiment: Antiviral activity against HCV genotype 1b infected in human HuH7 cells by luciferase reporter gene assay; type: functional, cell-based, Hepacivirus hominis
# In short: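 Luciferase-reporter genotype 1b subgenomic replicon in Huh-7 cells; EC50 is concentration giving 50% inhibition. Values are averages of at least three repeats.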
# [7] = Inhibition of human RNA polymerase-2
# [8] = (§1) Hepatic extraction in human liver S9 fractions at 2 uM by LC-MS/MS analysis; type: ADME; details: liver S9 fractions, read-out: ERH
# In short: (§2)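 Compound at 2 μM incubated with S9 fractions at 37 °C for 90 min with NADPH and UDPGA. Quenched with aqueous acetonitrile/methanol containing internal standard and analysed by LC-MS/MS. Half-life from an exponential fit assuming first-order kinetics. Hepatic extraction predicted from half-life using the well-stirred model.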
# [9] = Half life in hamster plasma at 2 uM by LC-MS/MS analysis; type: ADME, cell-free; details: cricetinae
# In short: (§3)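 Compound at 2 μM incubated in plasma at 37 °C for up to 4 h. Aliquots quenched with 9 volumes of acetonitrile containing internal standard, then centrifuged. Supernatant analysed by LC-MS/MS.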
# [10] = Prodrug activation in human HuH7 cells infected with HCV genotype 1b assessed as ((2R,3R,4R,5S)-5-(4-aminoimidazo[1,2-f][1,2,4]triazin-7-yl)-4-fluoro-3-hydroxy-4-methyltetrahydrofuran-2-yl)methyl tetrahydrogen triphosphate level per million cells at 10 uM after 6 hrs by LC-MS/MS analysis; type: cell-based; details: huh-7, 6 h
# In short: (§4)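 HCV genotype 1b replicon Huh-7 cells (DMEM with glutaMAX, 10% heat-inactivated FBS, penicillin-streptomycin, G418) grown to confluency (0.88×10^6 cells/well), exposed continuously to prodrug at 10 μM for up to 24 h; washed in ice-cold saline, extracted into 70% methanol overnight, dried, resuspended in 1 mM ammonium phosphate pH 8.5; triphosphate quantified by LC-MS/MS; LLOQ 0.137 pmol/million cells; duplicate wells, single experiment.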
# [11] = Half life in hamster intestinal S9 fractions at 2 uM by LC-MS/MS analysis; type: ADME, Intestine; details: cricetinae; for half-life at 2 µM: intestinal S9 fractions
# [12] = (§5) Half life in human plasma at 2 uM by LC-MS/MS analysis; type: ADME, cell-free; in short: as §3
# [13] = Hepatic extraction in hamster liver S9 fractions at 2 uM by LC-MS/MS analysis; type: ADME; details: cricetinae; for hepatic extraction ratio at 2 µM: liver S9 fractions, read-out: ERH; in short: as §2
# Huh-7 = experiment: Cytotoxicity against human HuH7 cells; type: cell-based
# Hepatitis C virus [14] = experiment: Antiviral activity against HCV genotype 1a infected in human HuH7 cells by luciferase reporter gene assay; type: functional, cell-based, Hepacivirus hominis, subtype 1a
# [15] = Half life in human intestinal S9 fractions at 2 uM by LC-MS/MS analysis; type: ADME, Intestine; in short: as §2
# [16] = Prodrug activation in human HuH7 cells infected with HCV genotype 1b assessed as ((2R,3R,4R,5S)-5-(4-aminoimidazo[1,2-f][1,2,4]triazin-7-yl)-4-fluoro-3-hydroxy-4-methyltetrahydrofuran-2-yl)methyl tetrahydrogen triphosphate level per million cells at 10 uM after 24 hrs by LC-MS/MS analysis; type: cell-based; details: huh-7, 24 h; in short: as §4
# Hepatitis C virus [17] = experiment: Antiviral activity against HCV genotype 4a infected in human HuH7 cells by luciferase reporter gene assay; type: functional, cell-based, Hepacivirus hominis
# [18] = Prodrug activation in human HuH7 cells infected with HCV genotype 1b assessed as ((2R,3R,4R,5S)-5-(4-aminoimidazo[1,2-f][1,2,4]triazin-7-yl)-4-fluoro-3-hydroxy-4-methyltetrahydrofuran-2-yl)methyl tetrahydrogen triphosphate level per million cells at 10 uM after 2 hrs by LC-MS/MS analysis; type: cell-based; details: huh-7, 2 h; in short: as §4
# [19] = Solubility of the compound in pH 7.4 solution; type: physicochemical
# In short: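 Solubility measured at pH 7.4 using amorphous material.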
# [20] = Prodrug activation in Syrian golden hamster liver assessed as triphosphate metabolite formation at 5 mg equivalents/kg, po after 1 hr by LC-MS/MS analysis; type: ADME, organism-based, Mesocricetus auratus; details: in vivo
# In short: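 Golden Syrian hamsters (groups of 12) dosed orally at 5 mg-eq/kg in EtOH/PEG400/water buffered with 50 mM pH 4 citrate. Livers harvested under isoflurane at 1 h and extracted in cold KOH/EDTA/70% MeOH with Cl-ATP. Triphosphate measured by LC/MS/MS, with endogenous ATP checked for sample stability.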
# [21] = Permeability of the compound from apical to basolateral side in human Caco2 cells at 10 uM; type: ADME, cell-based, Caco-2
# In short: (§6)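 Caco-2 permeability at 10 μM compound, measured in apical-to-basolateral and basolateral-to-apical directions.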
# Plasma [22] = experiment: Stability in rat plasma at 2 uM up to 4 hrs by LC-MS/MS analysis; type: ADME, cell-free; in short: as §3
# [23] = Permeability of the compound from basolateral to apical side in human Caco2 cells at 10 uM; type: ADME, cell-based, Caco-2; in short: as §6
# Liver = experiment: as §1; type: ADME; details: s9, 2 µM, 2 µM; in short: as §2
# Plasma [24] = experiment: as §5; type: ADME, cell-free; details: 2 µM; in short: as §3
# [25] = Prodrug activation in human HuH7 cells infected with HCV genotype 1b assessed as ((2R,3R,4R,5R)-5-(4-aminoimidazo[1,2-f][1,2,4]triazin-7-yl)-5-cyano-4-fluoro-3-hydroxy-4-methyltetrahydrofuran-2-yl)methyl tetrahydrogen triphosphate level per million cells at 10 uM after 6 hrs by LC-MS/MS analysis; type: cell-based; details: huh-7, 6 h; in short: as §4
# [26] = Prodrug activation in human HuH7 cells infected with HCV genotype 1b assessed as ((2R,3R,4R,5R)-5-(4-aminoimidazo[1,2-f][1,2,4]triazin-7-yl)-5-cyano-4-fluoro-3-hydroxy-4-methyltetrahydrofuran-2-yl)methyl tetrahydrogen triphosphate level per million cells at 10 uM after 2 hrs by LC-MS/MS analysis; type: cell-based; details: huh-7, 2 h; in short: as §4
# [27] = Prodrug activation in human HuH7 cells infected with HCV genotype 1b assessed as ((2R,3R,4R,5R)-5-(4-aminoimidazo[1,2-f][1,2,4]triazin-7-yl)-5-cyano-4-fluoro-3-hydroxy-4-methyltetrahydrofuran-2-yl)methyl tetrahydrogen triphosphate level per million cells at 10 uM after 24 hrs by LC-MS/MS analysis; type: cell-based; details: huh-7, 24 h; in short: as §4
# [28] = Hepatitis C virus, genotype 1b, Huh-7
# [29] = Hepatitis C virus, subtype 1a, Huh-7
# [30] = Hepatitis C virus, genotype 4a, Huh-7
structure (smiles),measurement,setting,value
C[C@@]1(F)[C@H](O)[C@@H](COP(=O)(O)OP(=O)(O)OP(=O)(O)O)O[C@H]1c1cnc2c(N)ncnn12,Activity,[1],0.04%
same,IC50,[2],> 200000 nM
same,IC50,[3],> 200000 nM
same,IC50,[4],150 nM
same,fold change (FC),[5],5.9
same,IC50,DNA polymerase beta,> 200000 nM
same,EC50,Hepatitis C virus [6]; [28],> 89000 nM
same,IC50,[7],> 200000 nM
CCOC(=O)[C@H](C)NP(=O)(OC[C@H]1O[C@@H](c2cnc3c(N)ncnn23)[C@](C)(F)[C@@H]1O)Oc1ccccc1 (stereo partly specified),hepatic extraction ratio at 2 µM,[8],0.83
same,half-life at 2 µM,[9],> 13.2 h
same,Drug metabolism,[10],13 pmol
same,half-life at 2 µM,[11],0.4 h
same,half-life at 2 µM,[12],7.57 h
same,hepatic extraction ratio at 2 µM,[13],0.76
same,Activity,Huh-7,Non-Toxic
same,EC50,Hepatitis C virus [14]; [29],370 nM
same,half-life at 2 µM,[15],2.23 h
same,Drug metabolism,[16],20.5 pmol
same,EC50,Hepatitis C virus [17]; [30],100 nM
same,Drug metabolism,[18],2.4 pmol
same,EC50,Hepatitis C virus [6]; [28],580 to 590 nM
CC(C)OC(=O)[C@H](C)N[P@](=O)(OC[C@H]1O[C@@H](c2cnc3c(N)ncnn23)[C@](C)(F)[C@@H]1O)Oc1ccccc1,hepatic extraction ratio at 2 µM,[8],0.65
same,half-life at 2 µM,[9],> 13.2 h
same,half-life at 2 µM,[11],0.183 h
same,solubility,[19],642 µg/mL
same,half-life at 2 µM,[12],> 13.2 h
same,liver triphosphate concentration,[20],0.34 µM
same,hepatic extraction ratio at 2 µM,[13],0.97
same,EC50,Hepatitis C virus [14]; [29],510 nM
same,half-life at 2 µM,[15],9.83 h
same,Papp A→B at 10 µM,"[21]; Caco-2, read-out: permeability",0.94 ×10⁻⁶ cm/s
same,EC50,Hepatitis C virus [17]; [30],110 nM
same,Stability,Plasma [22],Unstable
same,EC50,Hepatitis C virus [6]; [28],670 nM
same,Papp B→A at 10 µM,"[23]; Caco-2, read-out: permeability",16.6 ×10⁻⁶ cm/s
CC(C)OC(=O)C1(NP(=O)(OC[C@H]2O[C@@H](c3cnc4c(N)ncnn34)[C@](C)(F)[C@@H]2O)Oc2ccccc2)CCC1 (stereo in doubt; 54),ERH,Liver,78%
same,t1/2,[9]; 2 µM,7.17 h
same,t1/2,"[11]; s9, 2 µM, 2 µM",0.3 h
same,t1/2,Plasma [24],> 13.2 h
same,ERH,"[13]; s9, 2 µM, 2 µM",96%
same,EC50,Hepatitis C virus [14],7300 nM
same,permeability,"[21]; caco-2, 10 µM, 10 µM",1.3 ×10⁻⁶ cm/s
same,EC50,Hepatitis C virus [17],740 nM
same,EC50,Hepatitis C virus [6],31200 nM
same,permeability,"[23]; caco-2, 10 µM, 10 µM",9.2 ×10⁻⁶ cm/s
C[C@@]1(CO)[C@H](O)CC[C@@]2(C)[C@H]1CC[C@H]1C[C@@H]3C[C@@]12CC[C@]3(O)CO [APHIDICOLIN],IC50,[3],7300 nM
CCOC(=O)[C@H](C)NP(=O)(OC[C@H]1O[C@@](C#N)(c2ccc3c(N)ncnn23)[C@](C)(F)[C@@H]1O)Oc1ccccc1 (stereo partly specified),Activity,Huh-7,Non-Toxic
same,Drug metabolism,[25],5.8 pmol
same,Drug metabolism,[26],1.6 pmol
same,Drug metabolism,[27],3.3 pmol
same,EC50,Hepatitis C virus [6]; [28],3240 nM
